Laboratory results as given in ChEMBL document CHEMBL5136958, “The development of HEC-866 and its analogues for the treatment of idiopathic pulmonary fibrosis” (RSC Med Chem, 2021).
pIC50: −log10 of the molar value. Each block holds one compound with its values, some of them ahead of it. The source made the active and inactive calls. No cut-off for these calls is given here.

What was measured:
[1] = AUC(infinity) in Sprague-Dawley rat model of bleomycin-induced pulmonary fibrosis at 5 mg/kg, po by LC-MS/MS analysis; format: ADME, organism-based; parameters: time infinity, dose 5 mg/kg, route po; conditions: in vivo
Outline: (§1)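 Male Sprague-Dawley rats with induced pulmonary fibrosis; single i.v. (2.0 mg kg⁻¹) or p.o. (5.0 mg kg⁻¹) administration. Plasma samples stored at −70 °C; the supernatant was analysed by LC-MS/MS for PK parameters.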

[2] = Half life in Sprague-Dawley rat model of bleomycin-induced pulmonary fibrosis at 2 mg/kg, iv by LC-MS/MS analysis; format: ADME, organism-based; conditions: in vivo; outline: as §1
[3] = AUClast in Sprague-Dawley rat model of bleomycin-induced pulmonary fibrosis at 5 mg/kg, po by LC-MS/MS analysis; format: ADME, organism-based; parameters: time 0 - last, dose 5 mg/kg, route po; conditions: in vivo; outline: as §1
HFL1 [4] = assay: Antiproliferative activity against human HFL1 cells assessed as reduction in cell proliferation measured after 24 hrs by CCK-8 assay; format: functional, cell-based; conditions: HFL1, 24 h
Outline: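 Human fetal lung fibroblasts (HFL-1); growth inhibition quantified with CCK-8; IC50 averaged from 3 experiments, each in duplicate.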

[5] = AUC(infinity) in Sprague-Dawley rat model of bleomycin-induced pulmonary fibrosis at 2 mg/kg, iv by LC-MS/MS analysis; format: ADME, organism-based; parameters: time infinity, dose 2 mg/kg, route iv; conditions: in vivo; outline: as §1
[6] = Half life in Sprague-Dawley rat model of bleomycin-induced pulmonary fibrosis at 5 mg/kg, po by LC-MS/MS analysis; format: ADME, organism-based; conditions: in vivo; outline: as §1
[7] = AUClast in Sprague-Dawley rat model of bleomycin-induced pulmonary fibrosis at 2 mg/kg, iv by LC-MS/MS analysis; format: ADME, organism-based; parameters: time 0 - last, dose 2 mg/kg, route iv; conditions: in vivo; outline: as §1
[8] = Clearance in Sprague-Dawley rat model of bleomycin-induced pulmonary fibrosis at 2 mg/kg, iv by LC-MS/MS analysis; format: ADME, organism-based; conditions: in vivo; outline: as §1
HFL1 [9] = assay: Antifibrotic activity in TGF-beta1-induced HFL1 cell injury assessed as down regulation of collagen 1 mRNA expression at 3 mM measured after 24 hrs by RT-PCR analysis; format: functional, cell-based; conditions: Homo sapiens
Outline: (§2)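 TGF-β1-induced HFL-1 cells treated 24 h (test range 0.625–10 μM; comparator 3 mM); collagen 1 and collagen 3 mRNA measured by RT-PCR; mean of n = 3.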

[10] = Cmax in Sprague-Dawley rat model of bleomycin-induced pulmonary fibrosis at 2 mg/kg, iv by LC-MS/MS analysis; format: ADME, organism-based; parameters: dose 2 mg/kg, route iv; conditions: in vivo; outline: as §1
[11] = Oral bioavailability in Sprague-Dawley rat model of bleomycin-induced pulmonary fibrosis at 10 mg/kg by LC-MS/MS analysis; format: ADME, organism-based; conditions: in vivo
Rattus norvegicus = assay: Antifibrotic activity against bleomycin-induced pulmonary fibrosis in Sprague-Dawley rat assessed as reduction in lung histopathological changes at 100 mg/kg, po administered daily for 1 to 14 days starting from post bleomycin stimulation by H and E staining based assay; format: functional, organism-based; conditions: time 1-14 day
Outline: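 Bleomycin-induced lung fibrosis in SD rats; oral dosing daily from day 1 for 14 days; saline for sham and bleomycin groups; comparator 100 mg kg⁻¹ d, test doses 2 and 6 mg kg⁻¹ d; lung pathology assessed by HE histology.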

[12] = Cmax in Sprague-Dawley rat model of bleomycin-induced pulmonary fibrosis at 10 mg/kg, po by LC-MS/MS analysis; format: ADME, organism-based; parameters: dose 10 mg/kg, route po; conditions: in vivo
[13] = Half life in Sprague-Dawley rat model of bleomycin-induced pulmonary fibrosis at 10 mg/kg, po by LC-MS/MS analysis; format: ADME, organism-based; conditions: in vivo
HFL1 [14] = assay: Antifibrotic activity in TGF-beta1-induced HFL1 cell injury assessed as alpha-SMA expression at 3 mM measured after 48 hrs by Western blot analysis (reference value: 100%); format: functional, Homo sapiens
Outline: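 HFL-1 cells stimulated with TGF-β1; α-SMA protein detected by Western blot with anti-α-SMA antibody, normalised to tubulin; mean of n = 3.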

[15] = Tmax in Sprague-Dawley rat model of bleomycin-induced pulmonary fibrosis at 10 mg/kg, po by LC-MS/MS analysis; format: ADME, organism-based; conditions: in vivo
[16] = AUC(infinity) in Sprague-Dawley rat model of bleomycin-induced pulmonary fibrosis at 10 mg/kg, po by LC-MS/MS analysis; format: ADME, organism-based; parameters: time infinity, dose 10 mg/kg, route po; conditions: in vivo
HFL1 [17] = assay: Antifibrotic activity in TGF-beta1-induced HFL1 cell injury assessed as down regulation of collagen 3 mRNA expression at 3 mM measured after 24 hrs by RT-PCR analysis; format: functional, cell-based; conditions: Homo sapiens; outline: as §2
[18] = AUClast in Sprague-Dawley rat model of bleomycin-induced pulmonary fibrosis at 10 mg/kg, po by LC-MS/MS analysis; format: ADME, organism-based; parameters: time 0 - last, dose 10 mg/kg, route po; conditions: in vivo
[19] = Clearance in Sprague-Dawley rat model of bleomycin-induced pulmonary fibrosis at 1 mg/kg, iv by LC-MS/MS analysis; format: ADME, organism-based; conditions: in vivo
[20] = Cmax in Sprague-Dawley rat model of bleomycin-induced pulmonary fibrosis at 5 mg/kg, po by LC-MS/MS analysis; format: ADME, organism-based; parameters: dose 5 mg/kg, route po; conditions: in vivo; outline: as §1
[21] = AUC(infinity) in Sprague-Dawley rat model of bleomycin-induced pulmonary fibrosis at 1 mg/kg, iv by LC-MS/MS analysis; format: ADME, organism-based; parameters: time infinity, dose 1 mg/kg, route iv; conditions: in vivo
[22] = Half life in Sprague-Dawley rat model of bleomycin-induced pulmonary fibrosis at 1 mg/kg, iv by LC-MS/MS analysis; format: ADME, organism-based; conditions: in vivo
[23] = AUClast in Sprague-Dawley rat model of bleomycin-induced pulmonary fibrosis at 1 mg/kg, iv by LC-MS/MS analysis; format: ADME, organism-based; parameters: time 0 - last, dose 1 mg/kg, route iv; conditions: in vivo
[24] = Oral bioavailability in Sprague-Dawley rat model of bleomycin-induced pulmonary fibrosis at 5 mg/kg by LC-MS/MS analysis; format: ADME, organism-based; conditions: in vivo
Outline: (§3)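 Male Sprague-Dawley rats with induced pulmonary fibrosis were dosed 2.0 mg kg⁻¹ i.v. or 5.0 mg kg⁻¹ p.o. Plasma was stored at -70 °C, and the supernatant was analysed by LC-MS/MS.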

[25] = Tmax in Sprague-Dawley rat model of bleomycin-induced pulmonary fibrosis at 5 mg/kg, po by LC-MS/MS analysis; format: ADME, organism-based; conditions: in vivo; outline: as §3

- AUC(0-inf) [1]: 3410 ng·h/mL
- half-life [2]: 6.73 h
- AUC(0-t) [3]: 1550 ng·h/mL
- AUC(0-inf) [5]: 3260 ng·h/mL
- half-life [6]: 5.26 h
- AUC(0-t) [7]: 1450 ng·h/mL
- clearance [8]: 10.8 mL/min/kg
Compound: Cc1cc(=O)n(-c2ccc(N3CCC(COc4cccc(F)c4)CC3)c(Cl)c2)c(C)n1
- pIC50 (HFL1 [4]): 4.30

Compound: Cc1cc(=O)n(-c2ccc(N3CCC(Nc4cccc(C(F)(F)F)c4)CC3)c(Cl)c2)c(C)n1
- pIC50 (HFL1 [4]): 4.22

Compound: Cc1cc(=O)n(-c2ccc(N3CCC(Cc4cccc(F)c4)CC3)cn2)c(C)n1
- pIC50 (HFL1 [4]): 3.89

- AUC(0-inf) [1]: 2030 ng·h/mL
- half-life [2]: 10.9 h
- AUC(0-t) [3]: 1750 ng·h/mL
- AUC(0-inf) [5]: 1060 ng·h/mL
- half-life [6]: 9.6 h
- AUC(0-t) [7]: 898 ng·h/mL
- clearance [8]: 15.8 mL/min/kg
Compound: Cc1cc(=O)n(-c2ccc(N3CCC(Cc4cccc(Cl)c4)CC3)c(Cl)c2)c(C)n1
- pIC50 (HFL1 [4]): 4.30

Compound: Cc1cc(=O)n(-c2ccc(N3CCC(Cc4ccc(F)cc4)CC3)c(F)c2)c(C)n1
- pIC50 (HFL1 [4]): 3.96

Compound: Cc1cc(=O)n(-c2ccc(N3CCC(Cc4ccc5ccccc5c4)CC3)c(Cl)c2)c(C)n1
- pIC50 (HFL1 [4]): 4.05

- Cmax [10]: 1010 ng/mL
- bioavailability [11]: 107%
- half-life [2]: 0.4 h
- Cmax [12]: 5070 ng/mL
- AUC(0-inf) [5]: 650 ng·h/mL
- half-life [13]: 0.4 h
- Tmax [15]: 0.3 h
- AUC(0-t) [7]: 649 ng·h/mL
- AUC(0-inf) [16]: 3460 ng·h/mL
- AUC(0-t) [18]: 3460 ng·h/mL
- clearance [8]: 53.3 mL/min/kg
Compound: Cc1ccc(=O)n(-c2ccccc2)c1 [PIRFENIDONE]
- Activity (HFL1 [9]): Active
- Activity (Rattus norvegicus): Active
- pIC50 (HFL1 [4]): 2.04
- Activity (HFL1 [14]): 83.71%
- Activity (HFL1 [17]): Active

Compound: Cc1cccc(CC2CCN(c3ccc(-n4c(C)nc(C)cc4=O)cc3F)CC2)c1
- pIC50 (HFL1 [4]): 4.00

Compound: Cc1cc(=O)n(-c2ccc(N3CCC(Cc4ccccc4-c4ccccc4)CC3)c(Cl)c2)c(C)n1
- pIC50 (HFL1 [4]): 4.15

Compound: Cc1cc(=O)n(-c2ccc(N3CCC(Cc4cccc(F)c4)CC3)nc2)c(C)n1
- pIC50 (HFL1 [4]): 3.89

Compound: C=CCc1ccccc1OC1CCN(c2ccc(-n3c(C)nc(C)cc3=O)cc2Cl)CC1
- pIC50 (HFL1 [4]): 4.15

Compound: Cc1cc(=O)n(-c2ccc(N3CCC(Cc4cccc5cccnc45)CC3)c(Cl)c2)c(C)n1
- pIC50 (HFL1 [4]): 3.92

Compound: Cc1cc(=O)n(-c2ccc(N3CCC(Cc4ccccc4Cl)CC3)c(Cl)c2)c(C)n1
- pIC50 (HFL1 [4]): 4.15

- AUC(0-inf) [1]: 6360 ng·h/mL
- half-life [2]: 8.2 h
- AUC(0-t) [3]: 5690 ng·h/mL
- AUC(0-inf) [5]: 2400 ng·h/mL
- half-life [6]: 8.41 h
- AUC(0-t) [7]: 2190 ng·h/mL
- clearance [8]: 13.8 mL/min/kg
Compound: Cc1cc(=O)n(-c2ccc(N3CCC(Cc4cc(F)c(F)c(F)c4)CC3)c(Cl)c2)c(C)n1
- pIC50 (HFL1 [4]): 4.22

- AUC(0-inf) [1]: 7080 ng·h/mL
- half-life [2]: 13.5 h
- AUC(0-t) [3]: 5180 ng·h/mL
- AUC(0-inf) [5]: 3220 ng·h/mL
- half-life [6]: 11.8 h
- AUC(0-t) [7]: 2460 ng·h/mL
- clearance [8]: 10.3 mL/min/kg
Compound: Cc1cc(=O)n(-c2ccc(N3CCC(Cc4cccc(C(F)(F)F)c4)CC3)c(Cl)c2)c(C)n1
- pIC50 (HFL1 [4]): 4.22

Compound: Cc1cc(=O)n(-c2ccc(N3CCC(Cc4cccc(F)c4)CC3)c(Cl)c2)c(C)n1
- pIC50 (HFL1 [4]): 4.22

Compound: Cc1cc(=O)n(-c2cnc(N3CCC(Oc4cccc(F)c4)CC3)c(Cl)c2)c(C)n1
- pIC50 (HFL1 [4]): 4.15

Compound: Cc1cc(=O)n(-c2ccc(N3CCC(Oc4cccc(F)c4)CC3)c(F)c2)c(C)n1
- pIC50 (HFL1 [4]): 3.96

- AUC(0-inf) [1]: 33500 ng·h/mL
- clearance [19]: 1.67 mL/min/kg
- Cmax [20]: 4720 ng/mL
- AUC(0-inf) [21]: 7290 ng·h/mL
- AUC(0-t) [3]: 32600 ng·h/mL
- half-life [6]: 4.3 h
- half-life [22]: 4.3 h
- AUC(0-t) [23]: 7130 ng·h/mL
- bioavailability [24]: 92%
- Tmax [25]: 0.5 h
Compound: Cc1cc(=O)n(-c2ccc(N3CCOCC3)c(F)c2)c(C)n1
- pIC50 (HFL1 [4]): 2.18

Compound: Cc1cc(=O)n(-c2cnc(N3CCC(Cc4cccc(F)c4)CC3)c(Cl)c2)c(C)n1
- pIC50 (HFL1 [4]): 4.22

- AUC(0-inf) [1]: 1600 ng·h/mL
- half-life [2]: 5.27 h
- AUC(0-t) [3]: 1560 ng·h/mL
- AUC(0-inf) [5]: 1130 ng·h/mL
- half-life [6]: 5.21 h
- AUC(0-t) [7]: 1110 ng·h/mL
- clearance [8]: 29.8 mL/min/kg
Compound: Cc1cc(=O)n(-c2ccc(N3CCC(Cc4cccc5ccccc45)CC3)c(F)c2)c(C)n1
- pIC50 (HFL1 [4]): 4.22
